Data on 22 compounds can be found in ChEMBL document CHEMBL1148738, “Design, synthesis, and in vitro evaluation of carbamate derivatives of 2-benzoxazolyl- and 2-benzothiazolyl-(3-hydroxyphenyl)-methanones as novel fatty acid amide hydrolase inhibitors” (J Med Chem, 2007).

The species named for assay [1] is Rattus norvegicus. Nature of the assay: Inhibition of MAGL in Wistar rat cerebellar membrane assessed as remaining enzyme activity at 100 uM; values are per cent of control. As to conditions: Cerebellum.
Assay [2] concerns the target T1, Fatty-acid amide hydrolase 1 (Rattus norvegicus, UniProt P97612).
T1 sequence (P97612 whole entry): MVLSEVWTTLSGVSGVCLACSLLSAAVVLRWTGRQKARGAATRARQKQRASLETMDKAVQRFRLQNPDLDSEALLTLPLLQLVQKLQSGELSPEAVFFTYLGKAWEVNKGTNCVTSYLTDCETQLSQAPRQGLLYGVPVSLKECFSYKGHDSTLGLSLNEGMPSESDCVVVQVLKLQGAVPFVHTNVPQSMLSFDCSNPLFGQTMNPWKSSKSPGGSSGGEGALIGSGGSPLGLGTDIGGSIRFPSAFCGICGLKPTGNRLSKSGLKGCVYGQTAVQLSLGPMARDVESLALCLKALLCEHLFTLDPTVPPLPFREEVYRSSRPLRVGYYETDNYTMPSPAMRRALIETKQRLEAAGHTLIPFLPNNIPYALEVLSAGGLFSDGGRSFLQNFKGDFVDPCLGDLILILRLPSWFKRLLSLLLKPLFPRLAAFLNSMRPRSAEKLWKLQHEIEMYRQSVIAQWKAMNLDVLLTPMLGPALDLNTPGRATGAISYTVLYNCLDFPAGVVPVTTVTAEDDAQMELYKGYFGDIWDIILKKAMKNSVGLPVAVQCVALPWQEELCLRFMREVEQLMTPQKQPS
The experiment in a line: Inhibition of FAAH activity in Wistar rat brain. The method in brief: (§1)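 Enzyme source: supernatant (10 000 g, 20 min, 4 °C) of whole-brain-minus-cerebellum homogenate from 8-week-old male Wistar rats in 0.1 M potassium phosphate pH 7.4. Compound (in DMSO, final max 5%) preincubated 10 min with 18 µg protein. Substrate: [ethanolamine 1-³H]arachidonoylethanolamide, with 0.5% fatty-acid-free BSA, 10 min at 37 °C. Stopped with ethyl acetate. Aqueous [³H]ethanolamine counted by liquid scintillation.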

Assay [3] is filed under the species Rattus norvegicus. The experiment in a line: Inhibition of MAGL in Wistar rat cerebellar membrane at 100 uM. The assay is classed as cell membranes. The settings on record: Cerebellum. The method in brief:
(§2)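 Cerebellar membranes from 4-week-old male Wistar rats. Preincubation 30 min at 25 °C: 10 µg protein, 44 mM Tris-HCl pH 7.4, 0.9 mM EDTA, 0.5% BSA, 1.25% DMSO. Incubation 90 min at 25 °C: 5 µg protein, 54 mM Tris-HCl, 1.1 mM EDTA, 100 mM NaCl, 5 mM MgCl2, 0.5% BSA, 50 µM 2-AG. Samples at 0 and 90 min stopped with acidified acetonitrile (pH 3.0). 2-AG and arachidonic acid quantified by HPLC-UV at 211 nm from peak areas.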

The target in assay [4] is T2, Fatty-acid amide hydrolase 1 (Rattus norvegicus) (UniProt P97612).
T2 sequence (whole entry): T1 sequence (P97612 whole entry)
The experiment in a line: Inhibition of FAAH activity in Wistar rat brain at 10 uM. A digest of the protocol: as §1

The nature of assay [5]: Inhibition of MAGL in Wistar rat cerebellar membrane. It counts as cell membranes, Cerebellum. The method in brief:
as §2

The species named for assay [6] is Rattus norvegicus. Nature of the assay: Inhibition of MAGL in Wistar rat cerebellar membrane assessed as remaining enzyme activity at 1 mM; values are per cent of control. As to conditions: Cerebellum.
Assay [7] has as its target T2, Fatty-acid amide hydrolase 1 (Rattus norvegicus). Nature of the assay: Inhibition of FAAH activity in Wistar rat brain assessed as remaining enzyme activity at 10 uM; values are per cent of control.

Calls of active or inactive are those of the source. The rule behind the calls is not given here.

`CCCNC(=O)Oc1cccc(C(=O)c2nc3ccccc3s2)c1`: the residual activity in assay [1] amounted to 70%. In assay [2], it took 143 nM to reach half-maximal inhibition (IC50).

In the case of `O=C(NC1CCCC1)Oc1cccc(C(=O)c2nc3ccccc3o2)c1`, in assay [1], the residual activity worked out at 54%. In addition, in assay [2], 28 nM corresponded to half-maximal inhibition (IC50).

With `O=C(c1cccc(OCc2ccccc2)c1)c1nc2ccccc2s1`, in assay [3], the inhibition entry was “inactive”. The outcome in assay [4] was inactive.

For the compound `O=C(NC1CCCCC1)Oc1cccc(C(=O)c2nc3ccccc3o2)c1`, in assay [1], the residual activity came out at 83%. In addition, the IC50 in assay [2] is 47 nM.

As to `O=C(NC1CCCC1)Oc1ccc(C(=O)c2nc3ccccc3o2)cc1`, the figures for the IC50 in assay [5] and in assay [2] were 14000 nM and 288 nM, respectively.

`O=C(NCc1ccccc1)Oc1cccc(C(=O)c2nc3ccccc3o2)c1`: the residual activity in assay [1] was 57%. The half-maximal inhibitory concentration (IC50) in assay [2] was determined as 152 nM.

As to `Cc1ccccc1CNC(=O)Oc1ccc(C(=O)c2nc3ccccc3o2)cc1`, the IC50 in assay [5] turned out to be 25000 nM; in assay [2] it was 137 nM. Besides, the residual activity in assay [6] came out at 11%.

For the compound `O=C(NC1CCCCC1)Oc1cccc(C(=O)c2nc3ccccc3s2)c1`, the residual activity in assay [1] stood at 79%. This compound displayed a 50% inhibitory concentration (IC50) in assay [2] of 56 nM.

For the compound `Cc1cccc(CNC(=O)Oc2cccc(C(=O)c3nc4ccccc4o3)c2)c1`, the 50% inhibitory concentration (IC50) in assay [5] came to 16000 nM; in assay [2], 32 nM. In addition, in assay [6], the residual activity turned out to be 11%.

Regarding `CCCNC(=O)Oc1cccc(C(=O)c2nc3ccccc3o2)c1`, in assay [1], the residual activity was 57%. It took 109 nM to reach half-maximal inhibition in assay [2] (IC50).

As to `CCNC(=O)Oc1cccc(C(=O)c2nc3ccccc3o2)c1`, the residual activity in assay [1] turned out to be 75%. The compound further gave an IC50 in assay [2] of 379 nM.

Consider `CCNC(=O)Oc1cccc(C(=O)c2nc3ccccc3s2)c1`, for which, in assay [1], the residual activity worked out at 80%. Besides, the half-inhibitory concentration (IC50) in assay [2] worked out at 238 nM.

For `Cc1cccc(CNC(=O)Oc2cccc(C(=O)c3nc4ccccc4s3)c2)c1`, the figures for the concentration for half-maximal inhibition (IC50) in assay [5] and in assay [2] were 23000 nM and 38 nM, respectively. For the same compound, in assay [6], the residual activity is 11%.

Regarding `O=C(c1cccc(NC(=O)C2CCCC2)c1)c1nc2ccccc2o1`, the outcome in assay [3] was inactive. The residual activity in assay [7] is 95%.

Turning to `CCCCNC(=O)Oc1cccc(C(=O)c2nc3ccccc3s2)c1`, the residual activity in assay [1] is 76%. For the same compound, in assay [2], the half-inhibitory concentration (IC50) turned out to be 103 nM.

On to `O=C(NCc1ccccc1)Oc1cccc(C(=O)c2nc3ccccc3s2)c1`, for which the residual activity in assay [1] was 75%. Also, in assay [2], it took 121 nM to reach half-maximal inhibition (IC50).

For the compound `O=C(c1cccc(OC(=O)C2CCCC2)c1)c1nc2ccccc2o1`, the result in assay [3] was inactive. Besides, in assay [7], the residual activity came to 88%.

As for `O=C(c1cccc(OCc2ccccc2)c1)c1nc2ccccc2o1`, the outcome in assay [3] and in assay [4] was inactive.

Turning to `O=C(NC1CCCC1)Oc1cccc(C(=O)c2nc3ccccc3s2)c1`, in assay [1], the residual activity is 71%. Besides, it took 47 nM to reach half-maximal inhibition in assay [2] (IC50).

As for `O=C(Nc1cccc(C(=O)c2nc3ccccc3o2)c1)OC1CCCC1`, the outcome in assay [3] was inactive. Moreover, in assay [7], the residual activity stood at 95%.

As for `O=C(Nc1cccc(C(=O)c2nc3ccccc3o2)c1)NC1CCCC1`, in assay [3], the result was inactive. Besides, in assay [7], the residual activity turned out to be 94%.

As for `CCCCNC(=O)Oc1cccc(C(=O)c2nc3ccccc3o2)c1`, the residual activity in assay [1] turned out to be 59%. The IC50 in assay [2] is 54 nM.
